Results taken from paper PMC10793096 (Acta Pharmaceutica Sinica. B, 2023).
Read-outs that look alike come from different tables or passages of the source.

How the values were obtained:
[1] = test system: MRC-5 (human lung fibroblasts, non-cancerous); settings: read-out: IC50 MRC-5; taken from the literature; cited from earlier work
[2] = test system: CT26 (murine colon carcinoma) cell line; test: Colorimetric MTT cytotoxicity assay, CT26; assay type: cell-based
[3] = test system: MCF-7 (human breast adenocarcinoma) cell line; test: Colorimetric MTT cytotoxicity assay, MCF-7; assay type: cell-based; settings: for IC50: Homo sapiens
[4] = test system: MRC-5 (human lung fibroblasts, non-cancerous); test: Colorimetric MTT cytotoxicity assay, MRC-5; assay type: cell-based; settings: MRC5, 72 h, read-out: IC50 MRC-5
Summary of the method: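 MRC-5 cells from ATCC, trypsinized, seeded at 6000 cells/well (6 × 10^4 cells/mL), grown 24 h, then exposed 72 h to test compound serially diluted in complete medium. Medium replaced with MTT in media (5 mg/mL) for 45 min; formazan dissolved in DMSO, OD at 570 nm. T/C versus untreated cells; IC50 interpolated from concentration-effect curves; ≥3 independent experiments, triplicates per concentration.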

| SMILES | IC50 [1] [nM] | SF CT26 (selectivity factor) ([2]; IC50(MRC-5)/IC50(CT26)) | IC50 ([2]; Mus musculus, CT26, 72 h, read-out: IC50 CT26) [nM] | IC50 ([3]; MCF7, 72 h, read-out: IC50 MCF-7) [nM] | IC50 ([3]; MCF7, read-out: IC50s in both cancer cell lines) [nM] | SF MCF-7 (selectivity factor) ([3]; IC50(MRC-5)/IC50(MCF-7)) | IC50 [4] [nM] |
| --- | --- | --- | --- | --- | --- | --- | --- |
| CC(=O)O[C@H]1C(=O)[C@@]2(C)[C@H]([C@H](OC(=O)c3ccccc3)[C@]3(O)C[C@H](OC(=O)[C@H](O)[C@@H](NC(=O)c4ccccc4)c4ccccc4)C(C)=C1C3(C)C)[C@]1(OC(C)=O)CO[C@@H]1C[C@@H]2O [Paclitaxel] | 2.61 |  |  |  |  |  |  |
| C=C(C)[C@H]1CC[C@@]2(C)CC[C@]3(C)C[C@H]4[C@@H](C)CC(=O)[C@H]4/C(C=O)=C\C[C@H]3[C@H]12 [compound 1, Variecolin] |  | 1.1 | 1000 ± 300 | 1400 ± 300 | 1000 to 8000 | 0.8 | 1100 ± 200 |
